Experimental data reported in ChEMBL document CHEMBL1140591, “Syntheses of novel myxopyronin B analogs as potential inhibitors of bacterial RNA polymerase” (Bioorg Med Chem Lett, 2007).
In brackets after ≈: the same amount, converted by molar mass.

Assays:
Staphylococcus aureus = test: Antibacterial activity against Staphylococcus aureus; type: functional
Escherichia coli [1] = test: Inhibition of Escherichia coli DNA-dependent RNA polymerase at 10 uM by nucleotide coupled NADPH/pyrophosphate release assay
Escherichia coli [2] = test: Antibacterial activity against Escherichia coli; type: functional
In short: (§1)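 MIC determined by growth inhibition testing; the same test was also run against S. aureus.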

CEM-SS = test: Cytotoxicity against human CEM-SS cells upto 40 uM after 3 days; type: cell-based; conditions: 72 h
In short: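 CEM-SS T lymphocytes were incubated with compound for 3 days and then treated with XTT. The signal was read […] at 450 nm/650 nm, and CC50 was determined from the readings.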

Escherichia coli [3] = test: Antibacterial activity against Escherichia coli Tol C mutant; type: functional; in short: as §1
[4] = Inhibition of Escherichia coli DNA-dependent RNA polymerase by nucleotide coupled NADPH/pyrophosphate release assay
In short: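 In the pyrophosphate-release coupled assay, NADPH was monitored by fluorescence (emission ~440 nm) instead of absorbance at 340 nm. Some compounds were also tested by incorporation of radiolabeled nucleotide into RNA.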

Compound | MIC (Staphylococcus aureus) [µg/mL] | inhibition (Escherichia coli [1]) [%] | MIC (Escherichia coli [2]) [µg/mL] | Activity (CEM-SS) | MIC (Escherichia coli [3]) [µg/mL] | IC50 [4] [µM]
CCCC/C(C)=C/C=C(\C)C(=O)c1ccc(C(C)CC/C=C/NC(=O)OC)cc1O (stereo not drawn) | > 64 | 38 | > 64 | Non-toxic |  | 
CCCCCC(=O)c1c(O)cc(CCC/C=C/NC(=O)OC)oc1=O | > 64 | < 20 | > 64 | Non-toxic |  | 
CCCC/C(C)=C/C=C(\C)C(=O)c1c(O)cc(CCC/C=C/NC(=O)OC)oc1=O [DESMETHYL MYXOPYRONIN B] | 4 (≈ 9.58 µM) |  | > 64 | Non-toxic | 1 (≈ 2.4 µM) | 0.34
CCCC/C(C)=C/C=C(\C)C(=O)c1c(O)cc(CCC/C=C/NC(=O)OC)n(C)c1=O | > 64 |  | > 64 | Non-toxic |  | 15
CCCCCCCCC(=O)c1c(O)cc(CCC/C=C/NC(=O)OC)oc1=O | > 64 | < 20 | > 64 | Non-toxic |  | 
COC(=O)N/C=C/CCCc1cc(O)c(C(=O)/C=C/c2ccc3[nH]ccc3c2)c(=O)o1 | > 64 | < 20 | > 64 | Non-toxic |  | 
CCCC/C(C)=C/C=C(\C)C(=O)c1c(O)cc([C@H](C)CC/C=C/NC(=O)OC)oc1=O [MYXOPYRONIN B] | 1 (≈ 2.32 µM) |  | > 64 | Non-toxic | 2 (≈ 4.63 µM) | 0.92
CCCC/C(C)=C/C=C(\C)C(=O)c1c(O)cc(C(C)CC/C=C/NC(=O)OC)n(C)c1=O (stereo not drawn) | > 64 |  | > 64 | Non-toxic |  | 20.5
COC(=O)N/C=C/CCCc1cc(O)c(C(=O)/C(C)=C\c2ccco2)c(=O)o1 | > 64 | < 20 | > 64 | Non-toxic |  | 
COC(=O)N/C=C/CCC(C)c1cc(O)c(C(=O)NC/C=C(\C)CCC=C(C)C)c(=O)o1 (stereo not drawn) | > 64 | < 20 | > 64 | Non-toxic | 16 (≈ 35.8 µM) | 
